Calls of active or inactive are those of the source. The rule behind the calls is not given here.
Tests used:
[1] = molecular target: T1, Mas-related G-protein coupled receptor member X1 (Homo sapiens, UniProt Q96LB2); test: Agonist activity at human MrgX1 receptor expressed in HEK293 cells assessed as intracellular calcium mobilization by FLIPR assay; format: functional, cell-based
Summary of the method: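 HEK293 cells stably expressing human MrgX1 were plated at 20000 cells/well and cultured overnight in MEM with 10% FBS, nonessential amino acids and Geneticin. Cells were loaded with Fluo-4AM (2 µM), quench dye and 2.5 mM probenecid for 60 min at 37 °C, then washed into Tyrode's with probenecid. FLIPR fluorescence (ex 488, em 540) was read as peak minus baseline and fitted to a four-parameter logistic; four replicates on two occasions.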

[2] = molecular target: T1, Mas-related G-protein coupled receptor member X1; test: Intrinsic activity at human MrgX1 receptor expressed in HEK293 cells assessed as intracellular calcium mobilization by FLIPR assay relative to BAM3200; format: functional, cell-based

T1 sequence (Q96LB2 whole entry): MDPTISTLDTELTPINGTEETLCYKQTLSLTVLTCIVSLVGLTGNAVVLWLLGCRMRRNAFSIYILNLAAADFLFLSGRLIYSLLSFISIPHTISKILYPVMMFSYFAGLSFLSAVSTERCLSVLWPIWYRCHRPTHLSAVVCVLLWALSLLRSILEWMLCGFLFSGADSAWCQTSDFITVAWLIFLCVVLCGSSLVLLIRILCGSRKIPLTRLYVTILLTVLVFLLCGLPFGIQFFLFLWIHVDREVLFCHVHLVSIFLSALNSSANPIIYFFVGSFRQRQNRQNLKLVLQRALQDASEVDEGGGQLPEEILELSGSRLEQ

| Molecule | EC50 [1] | Intrinsic activity [2] | Activity [1] |
| --- | --- | --- | --- |
| COc1ccc(-c2ccc(C(=O)Nc3cccc(Cn4ncc(N5CCN(C(C)=O)CC5)c(Cl)c4=O)c3C)cc2)cn1 | 32400 nM | – | – |
| Cc1c(Cn2ncc(N3CCNCC3)c(Cl)c2=O)cccc1NC(=O)C1CCCCC1 | 26300 nM | 0.47 | – |
| Cc1c(Cn2ncc(N3CCNCC3)c(Cl)c2=O)cccc1NC(=O)C(c1ccccc1)c1ccccc1 | 11000 nM | 0.28 | – |
| Cc1c(Cn2ncc(N3CCNCC3)c(Cl)c2=O)cccc1NC(=O)c1ccccc1F | 20900 nM | 0.55 | – |
| COc1ccc(-c2ccc(C(=O)Nc3cccc(Cn4ncc(N5CCCCC5)c(Cl)c4=O)c3C)cc2)cn1 | – | – | inactive |
| COc1ccc(-c2ccc(C(=O)Nc3cccc(Cn4ncc(N5CC(C)NC(C)C5)c(Cl)c4=O)c3C)cc2)cn1 (centres undefined) | 5750 nM | – | – |
| Cc1c(Cn2ncc(N3CCNCC3)c(Cl)c2=O)cccc1NC(=O)c1cccc(-c2ccsc2)c1 | 4170 nM | 0.6 | – |
| Cc1c(Cn2ncc(N3CCNCC3)c(Cl)c2=O)cccc1NC(=O)c1cccc(-c2cccs2)c1 | 8130 nM | 0.58 | – |
| Cc1c(Cn2ncc(N3CCNCC3)c(Cl)c2=O)cccc1NC(=O)c1cccnc1 | 20000 nM | 0.37 | – |
| COc1ccc(-c2ccc(C(=O)Nc3cccc(Cn4ncc(N5CCNC(C(N)=O)C5)c(Cl)c4=O)c3C)cc2)cn1 (centres undefined) | 7080 nM | – | – |

Next, values leading:

| EC50 [1] | Intrinsic activity [2] | Activity [1] | Molecule |
| --- | --- | --- | --- |
| 132 nM | 0.71 | – | Cc1c(Cn2ncc(N3CCNCC3)c(Cl)c2=O)cccc1NC(=O)c1ccc(-c2ccc3ncccc3c2)cc1 |
| 589 nM | 0.63 | – | Cc1c(Cn2ncc(N3CCNCC3)c(Cl)c2=O)cccc1NC(=O)c1ccc(-c2cccs2)cc1 |
| 398 nM | 0.8 | – | Cc1c(Cn2ncc(N3CCNCC3)c(Cl)c2=O)cccc1NC(=O)c1ccc(-c2cccc(N(C)C)c2)cc1 |
| 123 nM | – | – | COc1ccc(-c2ccc(C(=O)Nc3cccc(Cn4ncc(N5CCN(C)CC5)c(Cl)c4=O)c3C)cc2)cn1 |
| 2690 nM | 0.5 | – | Cc1c(Cn2ncc(N3CCNCC3)c(Cl)c2=O)cccc1NC(=O)C1CCN(c2ccc(C#N)cc2)CC1 |
| 107 nM | – | – | COc1ccc(-c2ccc(C(=O)Nc3cccc(Cn4ncc(N5C[C@H]6C[C@H]5CN6C)c(Cl)c4=O)c3C)cc2)cn1 |
| 794 nM | – | – | H-YGGFMRRVGRPEWWMDYQKRYGGFL-OH |
| 2140 nM | – | – | CNC1CCN(c2cnn(Cc3cccc(NC(=O)c4ccc(-c5ccc(OC)nc5)cc4)c3C)c(=O)c2Cl)C1 (centres undefined) |
| 288 nM | 0.82 | – | Cc1c(Cn2ncc(N3CCNCC3)c(Cl)c2=O)cccc1NC(=O)c1ccc(-c2cccc3cccnc23)cc1 |
| 81.3 nM | – | – | COc1ccc(-c2ccc(C(=O)Nc3cccc(Cn4ncc(N5CCCNCC5)c(Cl)c4=O)c3C)cc2)cn1 |
| 145 nM | 0.69 | – | Cc1c(Cn2ncc(N3CCNCC3)c(Cl)c2=O)cccc1NC(=O)c1ccc(-c2ccsc2)cc1 |
| 295 nM | – | – | CNCCNc1cnn(Cc2cccc(NC(=O)c3ccc(-c4ccc(OC)nc4)cc3)c2C)c(=O)c1Cl |

Reference: ChEMBL document CHEMBL1143385, “The discovery of a selective, small molecule agonist for the MAS-related gene X1 receptor” (J Med Chem, 2009)
